# Yeast growth inh – yeast BB579 growth reduction in restrictive medium. S. cerevisiae BB579 growth, OD615, 48 h. inhibition, % at 10 µM. hit rate 0.51% among 140,000;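 active = inhibition above a set limit, 3 SD over the mean compound inhibition, cut at about 44% in these data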
#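 Test system: DeaD yeast strain BB579 / Buffer or medium: restrictive glucose-based CSMM-D medium / Doses: single 10 µM dose / Schedule: 4 h cell preincubation, 48 h compound exposure, 30 °C humidified / Technique: culture absorbance at 615 nm / Controls: amphotericin B positive control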
# sdo1 growth – sdo1-depleted yeast growth rescue; AID 817; S. cerevisiae sdo1-depleted JHY4D growth rescue, OD600 30 h; stronger effect = higher value; pdr5 snq2 efflux-pump mutant strain; z-score at 10 µM; hit rate 0.21% among 140,000;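 active = z-score above 3 at both the 24 hr and the 30 hr optical density reads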;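 note: z-score against mean and SD of all compound wells on the same plate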
# sEH inh – inhibitors of human soluble epoxide hydrolase; P34913; recombinant human sEH enzymatic activity assay; inhibition, % at 2 µM; hit rate 0.34% among 91,000; AID 707; in the data active = inhibition above about 80%
# Target sequence (P34913 whole entry, looked up): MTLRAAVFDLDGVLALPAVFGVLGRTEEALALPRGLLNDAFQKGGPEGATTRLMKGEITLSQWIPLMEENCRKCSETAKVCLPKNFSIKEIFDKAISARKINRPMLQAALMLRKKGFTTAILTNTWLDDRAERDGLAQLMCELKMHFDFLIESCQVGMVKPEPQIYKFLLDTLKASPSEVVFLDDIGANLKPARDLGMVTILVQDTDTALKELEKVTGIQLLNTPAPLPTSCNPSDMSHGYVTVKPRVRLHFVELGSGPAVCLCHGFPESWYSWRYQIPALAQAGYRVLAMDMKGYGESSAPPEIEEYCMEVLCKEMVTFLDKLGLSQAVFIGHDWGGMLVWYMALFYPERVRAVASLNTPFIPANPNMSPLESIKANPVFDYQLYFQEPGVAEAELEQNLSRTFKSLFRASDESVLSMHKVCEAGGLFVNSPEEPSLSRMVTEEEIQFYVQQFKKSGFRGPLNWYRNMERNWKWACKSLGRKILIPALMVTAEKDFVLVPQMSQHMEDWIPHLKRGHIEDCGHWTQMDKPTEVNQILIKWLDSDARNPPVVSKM
# sEH act – activators of human soluble epoxide hydrolase; P34913; hit rate 0.04% among 91,000; purified human sEH enzymatic activity, activator screen; AID 717; activation, % at 2 µM; in the data active = activation above about 37%
# Yeast lifespan up – extends the lifespan of yeast; S. cerevisiae growth with nicotinamide, OD615; deaD strain in restrictive glucose medium; inhibition of the nicotinamide effect, % at 10 µM; hit rate 0.68% among 130,000; AID 775;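 active = inhibition above a set limit, placed 3 SD over the median of all compounds, cut at about 26% in these data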;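 note: 0% = nicotinamide-treated wells and 100% = cells grown without nicotinamide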
#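 assay system = DeaD-strain S. cerevisiae | measured by = absorbance at 615 nm | probe or stimulus = nicotinamide 1.5 mM | buffer or medium = CSMM-D glucose medium, restrictive | times = 48 h at 30 °C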
# Measles CPE – protection of cells from measles virus; Measles virus-infected cells, CPE protection, absorbance; protection (pct of control), % at 4 µM; hit rate 1.5% among 140,000; in the data active = protection mostly above about 24%, no sharp cut-off; inactive = mostly below about 26%
# Numbers without * were called inactive; nt = not tested or not shown. This is a sample that favours compounds with a hit; in the whole collection about 3% have one here.
SMILES,Yeast growth inh,sdo1 growth,sEH inh,sEH act,Yeast lifespan up,Measles CPE
O=C(Cc1cccs1)Nc1nc2c(s1)CCCC2,-22.7,-0.89,7.4,-7.9,-14.3,92.5*
Cc1cc(NC(=O)c2ccco2)ncc1NC(=O)Cc1ccccc1,-37.4,1.22,nt,nt,-13.5,30.9*
COC(=O)n1c(=S)oc2cc(Cl)ccc21,-35.0,-0.11,16.8,-15.7,-19.6,8.3
c1coc(-c2nc3ccccc3nc2-c2ccco2)c1,2.0,-0.97,nt,nt,-14.6,40.6*
O=C(CCC1COc2ccccc2O1)Nc1ccc(Cl)cn1 (stereo not drawn),-36.3,-1.09,40.3,-38.5,-22.9,5.5
CC(=O)c1nc(N2C(=O)CC(Cc3cccc(C)c3)C2=O)sc1C (stereo not drawn),-6.1,0.29,3.7,-0.9,-16.3,42.8*
COC(=O)C1C(=O)c2c([nH]c(C(=O)OC3CCCCC3)c2C)CC1C (stereo not drawn),-7.2,-0.36,nt,nt,-3.5,33.3*
COC(=O)/C(=C/c1cn(C)c2ccccc12)[N+](=O)[O-],-61.1,-0.94,7.3,-6.9,74.1*,9.9
Cn1c(CO)c(-c2ccccc2)c2cc([N+](=O)[O-])ccc21,-89.1,-1.98,-11.6,13.8,-12.8,36.8*
O=C(Oc1ccc2ccccc2c1Br)N1CCCCCC1,-52.2,-0.36,-13.7,13.3,-14.8,47.3*
Cc1cc(C)cc(NC(=O)N2CCC(c3nc4ccccc4o3)CC2)c1,-80.2,-0.37,18.5,-17.3,-13.9,11.4
CCc1c(O)cc(=O)n(-c2ccccc2)c1-c1ccccc1,-48.0,-0.07,nt,nt,-5.4,25.9*
Cc1ccc(-c2nc3cc(C)ccc3o2)cc1,-50.2,-0.17,16.1,-16.5,-25.8,56.3*
COc1ccc2cc(/C=N/NC(=O)c3ccc(CN(c4cccc(Cl)c4Cl)S(C)(=O)=O)cc3)c(Cl)nc2c1,-19.7,0.05,nt,nt,2.9,3.9
Cc1cccc(N=Nc2ccc(O)c3ncccc23)c1,90.5*,-1.17,nt,nt,-2.5,2.9
CN(c1ccccc1)c1nc2ccsc2c(=O)s1,-31.4,-0.69,-3.7,2.7,87.7*,11.4
O=C(c1cc2ccccc2oc1=O)N(Cc1ccc2c(c1)OCO2)Cc1ccco1,-39.2,-1.1,-19.4,16.5,-14.2,4.7
Cc1onc(-c2ccccc2)c1C(=O)NC(=S)NNC(=O)c1ccc(O)cc1O,80.1*,-0.41,nt,nt,0.1,8.0
CC(C)CNC(=O)CN(C1CCCCC1)S(C)(=O)=O,43.6*,0.19,-10.2,12.7,-0.7,13.4
COc1cc(/C=N/NC(=O)CNc2n[nH]c(=O)[nH]c2=O)ccc1O,-1.3,0.2,nt,nt,-3.1,25.6
N#CCN1CCN(CC(=O)Nc2cccc3ccccc23)CC1,-41.0,0.11,4.3,-4.4,0.7,22.1
CSc1nnc2c3ccccc3n(CCc3ccccc3)c2n1,-20.2,-1.67,nt,nt,-4.3,54.9*
Cc1csc(=Nc2c(C)n(C)n(-c3ccccc3)c2=O)n1Cc1ccccc1,-14.6,-0.83,-2.3,5.3,-6.3,16.7
CCCn1c(N)c(Br)c(=O)[nH]c1=O,4.1,0.02,nt,nt,5.1,44.5*
OC(CNCCC1C=Nc2ccccc21)Cn1c2ccc(Cl)cc2c2cc(Cl)ccc21 (stereo not drawn),99.2*,-1.72,nt,nt,-11.6,0.1
SMILES,Yeast growth inh,sdo1 growth,sEH inh,sEH act,Yeast lifespan up,Measles CPE
C=CCn1c(SCC(=O)N2CCc3ccccc3C2)nc2sc(C)cc2c1=O,-29.1,-1.7,-5.5,4.3,-8.4,32.8*
CCCCOc1ccc(C(=O)N2CCCC2C(=O)O)cc1 (stereo not drawn),-18.3,0.07,4.9,-5.0,-2.8,48.5*
O=C(COc1ccccc1)N1CCN(c2ccccc2)CC1,-28.2,0.37,nt,nt,-0.5,3.3
Cc1cccnc1NCc1ccc(O)c2ncccc12,-20.8,0.19,8.2,-9.3,-10.1,9.8
Cn1c(C(=O)NCc2ccccc2)cc2oc3ccccc3c21,-9.3,-1.09,2.6,0.6,-20.1,73.2*
CCCCC(=O)Nc1ccc2oc(-c3ccncc3)nc2c1,32.6,-0.48,43.7,-43.0,-23.7,4.2
CC(C)(CNC(=S)NCCc1ccccc1)CNC(=S)NCCc1ccccc1,73.4*,-0.3,nt,nt,-4.6,7.5
COCCn1c(SCC(=O)N2CCC(C)CC2)nc2ccccc2c1=O,-19.8,-0.98,nt,nt,-5.9,21.1
C=CCC1c2cccc(C(=O)O)c2C(=O)N1c1cccc(C)c1 (stereo not drawn),61.9*,-0.33,19.3,-23.5,-5.5,0.3
O=C(CN1CCOCC1)OCCCC1CCCCC1,-8.5,0.74,nt,nt,-5.8,5.7
COc1ccccc1CNC(=O)C1CCN(S(=O)(=O)c2ccc3c(c2)OCCCO3)CC1,-21.0,0.78,nt,nt,-2.2,21.1
COc1ccccc1CNC(=O)c1ccccc1N,-51.6,0.52,-1.2,3.6,1.7,36.6*
COc1ccc(C(=O)Nc2cccc(/C(C)=N/NC(=O)c3ccc([N+](=O)[O-])cc3)c2)cc1OC,-3.3,-0.31,5.4,-5.4,-17.0,12.7
CCOc1ccc(NC(=S)NC(C)c2cccs2)cc1 (stereo not drawn),2.3,-1.07,nt,nt,-6.5,14.9
Nn1c(SCC(=O)Nc2ccc3c(c2)OCO3)nnc1-c1ccccc1,-44.1,0.38,1.4,-4.8,22.8,3.1
O=C1c2cccc(Cl)c2C(=O)c2c1cccc2N1CCCC1,nt,nt,11.4,-12.3,nt,nt
O=C1OC(c2ccccc2)=C/C1=C/N1CCCCC1,-22.6,-0.04,-10.3,7.6,-3.8,nt
CS(=O)(=O)N1CCc2cc(-c3csc(NC(=O)Cc4ccccc4)n3)ccc21,-45.7,-1.43,9.9,-4.7,nt,117.7*
COc1ccc(NC(=O)N2CCCC(c3nc(-c4ccc(C(C)C)cc4)no3)C2)cc1 (stereo not drawn),-20.9,-1.92,91.8*,-91.6,-12.1,1.4
CCc1ccc2c(c1)C1(C(=O)N2)N2CCCC2C(C(=O)c2ccc3ccccc3c2)C12C(=O)Nc1ccccc12 (stereo not drawn),-21.4,-0.01,nt,nt,2.6,11.2
COc1ccc(CCNC(=O)C2CCN(S(=O)(=O)c3cccc4nsnc34)CC2)cc1OC,-26.2,1.35,8.4,-10.5,-15.5,5.2
Cc1cc(C)c(-c2c(O)c3cnn(-c4ccccc4)c3[nH]c2=O)c(C)c1,-38.4,1.21,nt,nt,1.6,9.4
Cc1ccc(-n2c(Cl)c(Cl)nc(Cl)c2=O)cc1,99.5*,-1.79,nt,nt,-9.3,0.9
O=C(NCc1ccco1)C(=O)NCC1OCCN1S(=O)(=O)c1ccc(F)cc1 (stereo not drawn),-32.9,0.24,nt,nt,1.7,49.5*
O=C(NCc1ccccc1)c1cccc(COc2cccc(Cl)c2)c1,-34.3,-1.04,13.3,-11.1,-10.8,5.9
CCOC(=O)CN/C=C(\C#N)c1ccccc1,-30.4,-0.45,nt,nt,-4.8,5.6
Cc1cccc2cc(CN(CC3CCCO3)C(=S)NCc3ccco3)c(=O)[nH]c12 (stereo not drawn),-17.4,-1.02,nt,nt,2.7,31.1*

# Compound activity from PubChem.
